Data on 17 molecules can be found in ChEMBL document CHEMBL1158568, “In silico directed chemical probing of the adenosine receptor family” (Bioorg Med Chem, 2010).

The target in assay [1] is T1, Adenosine receptor A2b (Homo sapiens) (UniProt P29275).
T1 sequence (whole entry): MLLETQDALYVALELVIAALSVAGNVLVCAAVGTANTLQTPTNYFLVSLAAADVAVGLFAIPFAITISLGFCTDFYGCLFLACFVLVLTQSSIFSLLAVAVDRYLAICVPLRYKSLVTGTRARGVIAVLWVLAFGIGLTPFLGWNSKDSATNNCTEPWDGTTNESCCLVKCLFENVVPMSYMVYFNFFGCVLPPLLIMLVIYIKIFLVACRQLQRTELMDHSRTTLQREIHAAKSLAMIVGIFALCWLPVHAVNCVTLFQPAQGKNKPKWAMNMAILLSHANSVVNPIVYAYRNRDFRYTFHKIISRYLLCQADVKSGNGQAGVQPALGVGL
Briefly: Displacement of [3H]DPCPX from human adenosine A2B receptor expressed in HEK293 cells at 10 uM after 30 mins by beta scintillation counting. The format is cell-based. In general terms: Displacement assays read how much labelled ligand stays bound in the presence of the test substance.

Assay [2] deals with T2, Adenosine receptor A3 (Homo sapiens) (UniProt P0DMS8).
T2 sequence (whole entry): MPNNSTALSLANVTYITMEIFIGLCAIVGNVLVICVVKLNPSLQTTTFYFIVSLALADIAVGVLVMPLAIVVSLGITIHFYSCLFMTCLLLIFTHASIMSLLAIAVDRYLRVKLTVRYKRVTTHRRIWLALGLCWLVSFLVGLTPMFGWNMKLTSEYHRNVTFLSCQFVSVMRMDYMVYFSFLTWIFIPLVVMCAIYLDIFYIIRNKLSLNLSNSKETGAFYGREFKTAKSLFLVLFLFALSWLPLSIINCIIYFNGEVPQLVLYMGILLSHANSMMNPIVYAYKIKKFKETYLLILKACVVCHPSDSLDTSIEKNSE
In words: Displacement of [3H]NECA from human adenosine A3 receptor expressed in human HeLa cells at 10 uM after 180 mins by beta scintillation counting. In kind it is cell-based. Summed up: (§1)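 HeLa-A3 membranes (90 lg protein) in 50 mM Tris–HCl, 1 mM EDTA, 5 mM MgCl2, 2 UI/mL adenosine deaminase, pH 7.4; 30 nM [3H]NECA, 180 min at 25 °C, triplicates, GF/B filtration. Non-specific with 100 µM (R)-PIA. Tested at 10 µM or six concentrations 10 nM–100 µM; Ki by Cheng–Prusoff.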

For assay [3], the target named is T3, Adenosine receptor A1 (Homo sapiens) (UniProt P30542).
T3 sequence (whole entry): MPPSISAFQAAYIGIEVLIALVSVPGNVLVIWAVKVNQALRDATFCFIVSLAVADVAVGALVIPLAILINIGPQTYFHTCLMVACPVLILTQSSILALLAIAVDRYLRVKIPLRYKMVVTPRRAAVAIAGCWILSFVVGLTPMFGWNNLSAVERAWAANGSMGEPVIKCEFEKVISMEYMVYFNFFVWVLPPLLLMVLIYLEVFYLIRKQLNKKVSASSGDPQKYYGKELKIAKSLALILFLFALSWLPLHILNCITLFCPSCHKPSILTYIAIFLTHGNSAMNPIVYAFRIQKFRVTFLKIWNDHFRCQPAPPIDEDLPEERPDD
Briefly: Displacement of [3H]DPCPX from human adenosine A1 receptor expressed in CHO cells at 10 uM after 60 mins by beta scintillation counting. The format is cell-based. In a few lines:
(§2)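 Membranes of CHO-A1 cells (15 lg protein) in 20 mM Hepes, 100 mM NaCl, 10 mM MgCl2, 2 units/ml adenosine deaminase, pH 7.4, with 2 nM [3H]DPCPX; 60 min at 25 °C, duplicates. Non-specific binding with 10 µM (R)-PIA. Filtration, scintillation counting. Single point at 10 µM or six concentrations 10 nM–100 µM; Ki by Cheng–Prusoff.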

Assay [4] addresses Adenosine receptor A2a (Homo sapiens, UniProt P29274). In words: Displacement of [3H]ZM241385 from human adenosine A2A receptor expressed in human HeLa cells at 10 uM after 30 mins by beta scintillation counting. The format is cell-based. In a few lines: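 Membranes from HeLa-A2A cells, 10 lg protein, in 50 mM Tris–HCl, 1 mM EDTA, 10 mM MgCl2, 2 UI/mL adenosine deaminase, pH 7.4; 3 nM [3H]ZM241385, 30 min at 25 °C, duplicates. 50 µM NECA defined non-specific binding. Single 10 µM point or six concentrations 10 nM–100 µM; Ki by Cheng–Prusoff.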

Assay [5] addresses T4, Alpha-2A adrenergic receptor (Homo sapiens) (UniProt P08913).
T4 sequence (whole entry): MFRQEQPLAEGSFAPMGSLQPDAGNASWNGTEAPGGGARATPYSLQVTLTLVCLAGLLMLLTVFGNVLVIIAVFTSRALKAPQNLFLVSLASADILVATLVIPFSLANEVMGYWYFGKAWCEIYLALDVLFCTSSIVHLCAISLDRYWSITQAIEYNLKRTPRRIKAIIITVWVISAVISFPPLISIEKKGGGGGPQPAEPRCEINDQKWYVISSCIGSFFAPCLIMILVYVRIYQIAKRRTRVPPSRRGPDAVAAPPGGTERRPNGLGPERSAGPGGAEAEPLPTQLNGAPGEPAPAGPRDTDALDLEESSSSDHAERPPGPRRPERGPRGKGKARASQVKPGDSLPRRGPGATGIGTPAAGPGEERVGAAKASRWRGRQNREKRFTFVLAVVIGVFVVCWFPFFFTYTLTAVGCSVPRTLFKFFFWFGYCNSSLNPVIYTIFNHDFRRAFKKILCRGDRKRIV
Briefly: Displacement of [3H]MK912 from human adrenergic alpha2A receptor expressed in CHO cells at 10 uM after 30 mins by beta scintillation counting. The format is cell-based. Summed up:
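CHO-a2A membranes (25 lg protein) in 25 mM Na2PO4, pH 7.4, with 0.37 nM [3H]MK-912 and compound at 10 µM; 30 min at 25 °C, duplicates. Non-specific binding with 100 µM norepinephrine; filtration and scintillation counting.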

Assay [6] has as its target T5, Adenosine receptor A3 (Homo sapiens, UniProt P0DMS8).
T5 sequence (P0DMS8 whole entry): T2 sequence (whole entry)
In words: Displacement of [3H]NECA from human adenosine A3 receptor expressed in human HeLa cells after 180 mins by beta scintillation counting. In kind it is cell-based. Summed up: as §1

For assay [7], the target named is 5-hydroxytryptamine receptor 7 (Homo sapiens) (UniProt P34969). In words: Displacement of [3H]SB269970 from human 5HT7 receptor expressed in HEK293 cells at 10 uM after 60 mins by beta scintillation counting. The format is cell-based. Summed up:
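HEK-293-5-HT7 membranes (5 lg protein) in 50 mM Tris–HCl, 4 mM CaCl2, 1 mM ascorbic acid, 0.1 mM pargyline, pH 7.4; 2 nM [3H]SB269970, compound at 10 µM, 60 min at 37 °C, duplicates. Non-specific defined with 25 µM clozapine.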

For assay [8], the target named is Histamine H1 receptor (Homo sapiens) (UniProt P35367). In words: Displacement of [3H]pyrilamine from human histamine H1 receptor expressed in CHO cells at 10 uM after 60 mins by beta scintillation counting. The format is cell-based. Summed up: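 CHO-H1 membranes (1 lg protein) in 50 mM Tris–HCl pH 7.4 with 2 nM [3H]pyrilamine and compound at 10 µM; 60 min at 27 °C, duplicates. 10 µM triprolidine for non-specific binding; GF/C filtration, scintillation counting.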
Histamine H1 receptor (Homo sapiens), sequence (P35367 whole entry): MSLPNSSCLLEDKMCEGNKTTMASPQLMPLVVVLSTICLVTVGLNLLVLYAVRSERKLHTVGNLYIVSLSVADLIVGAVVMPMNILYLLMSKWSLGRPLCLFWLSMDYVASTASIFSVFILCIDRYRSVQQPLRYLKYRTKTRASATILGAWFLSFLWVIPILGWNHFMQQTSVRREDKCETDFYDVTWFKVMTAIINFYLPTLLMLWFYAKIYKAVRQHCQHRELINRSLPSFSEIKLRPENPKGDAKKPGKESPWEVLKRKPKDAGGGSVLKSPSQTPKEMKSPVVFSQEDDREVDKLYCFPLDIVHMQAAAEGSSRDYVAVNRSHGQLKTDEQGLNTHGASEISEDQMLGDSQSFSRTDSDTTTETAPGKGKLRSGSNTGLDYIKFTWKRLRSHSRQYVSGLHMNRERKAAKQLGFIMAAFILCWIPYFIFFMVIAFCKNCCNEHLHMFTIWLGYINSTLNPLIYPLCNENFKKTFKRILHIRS

Assay [9] addresses T5, Adenosine receptor A3. Briefly: Antagonist activity at human adenosine A3 receptor expressed in forskolin-stimulated CHO cells assessed as inhibition of […]-induced decrease in cAMP level pre-incubated for 15 mins by enzyme immunoassay. The format is functional, cell-based. Summed up: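 Using CHO-A3 cells (20,000/well, DMEM F-12, 10% FCS), test compound plus 30 µM rolipram pre-incubated 15 min at 37 °C; 1 µM NECA added 15 min, then 10 µM forskolin 3 min. cAMP by enzyme immunoassay at 450 nm; pKB by Leff–Dougall equation.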

The target in assay [10] is T6, Adenosine receptor A2b (Homo sapiens, UniProt P29275).
T6 sequence (P29275 whole entry): T1 sequence (whole entry)
In words: Displacement of [3H]DPCPX from human adenosine A2B receptor expressed in HEK293 cells after 30 mins by beta scintillation counting. In kind it is cell-based.

Assay [11] addresses T6, Adenosine receptor A2b. Briefly: Antagonist activity at human adenosine A2B receptor expressed in HEK293 cells assessed as inhibition of […]-induced cAMP accumulation pre-incubated for 15 mins by enzyme immunoassay. In kind it is functional, cell-based. Summed up:
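HEK-293 A2B cells seeded 10,000/well in EMEM F-12 with 10% FCS; 15 min pre-incubation at 37 °C with 30 µM rolipram and test compound, followed by 10 µM NECA for 15 min. Enzyme-immunoassay readout of intracellular cAMP at 450 nm; pKB by Leff–Dougall equation.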

Assay [12] concerns the target T7, Adenosine receptor A1 (Homo sapiens, UniProt P30542).
T7 sequence (P30542 whole entry): T3 sequence (whole entry)
Briefly: Antagonist activity at human adenosine A1 receptor expressed in forskolin-stimulated CHO cells assessed as inhibition of […]-induced decrease in cAMP level pre-incubated for 15 mins by enzyme immunoassay. The format is functional, cell-based. In a few lines:
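CHO-A1 cells, 20,000/well, grown in EMEM F-12 with 10% FCS; washed, pre-incubated 15 min at 37 °C with 20 µM rolipram plus test compound, then 0.1 µM NECA 15 min and 3 µM forskolin 3 min. Intracellular cAMP read by enzyme immunoassay at 450 nm; pKB from IC50 by Leff–Dougall equation.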
Background: Cyclic AMP is a second messenger, typically raised through Gs and lowered through Gi signalling.

The target in assay [13] is T7, Adenosine receptor A1. Briefly: Displacement of [3H]DPCPX from human adenosine A1 receptor expressed in CHO cells after 60 mins by beta scintillation counting. The format is cell-based. In a few lines:
as §2

Adenosine receptor A2a, sequence (P29274 whole entry): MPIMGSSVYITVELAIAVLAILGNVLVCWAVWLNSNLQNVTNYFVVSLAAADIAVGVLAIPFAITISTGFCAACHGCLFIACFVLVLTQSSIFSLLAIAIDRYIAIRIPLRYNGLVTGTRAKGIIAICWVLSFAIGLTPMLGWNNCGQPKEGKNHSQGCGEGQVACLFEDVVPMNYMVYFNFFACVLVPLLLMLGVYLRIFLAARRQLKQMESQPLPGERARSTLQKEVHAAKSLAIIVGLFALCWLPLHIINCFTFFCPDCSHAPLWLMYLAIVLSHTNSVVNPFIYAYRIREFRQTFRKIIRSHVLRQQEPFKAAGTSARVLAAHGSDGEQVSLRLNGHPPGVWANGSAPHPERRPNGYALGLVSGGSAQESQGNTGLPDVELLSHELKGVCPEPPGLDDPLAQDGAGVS
5-hydroxytryptamine receptor 7 (Homo sapiens), sequence (P34969 whole entry): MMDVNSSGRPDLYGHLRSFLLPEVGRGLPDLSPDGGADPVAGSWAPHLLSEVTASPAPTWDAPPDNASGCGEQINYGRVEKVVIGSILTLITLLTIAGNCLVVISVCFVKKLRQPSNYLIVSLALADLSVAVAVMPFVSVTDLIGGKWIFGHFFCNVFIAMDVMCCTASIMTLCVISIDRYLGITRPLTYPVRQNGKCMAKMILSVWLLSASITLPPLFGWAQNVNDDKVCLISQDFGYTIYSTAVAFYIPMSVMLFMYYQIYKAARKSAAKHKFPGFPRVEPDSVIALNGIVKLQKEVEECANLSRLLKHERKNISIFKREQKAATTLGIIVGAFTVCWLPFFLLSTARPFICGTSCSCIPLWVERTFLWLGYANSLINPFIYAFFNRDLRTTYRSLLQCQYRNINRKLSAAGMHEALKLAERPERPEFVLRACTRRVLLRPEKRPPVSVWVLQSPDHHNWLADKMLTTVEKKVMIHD

As for `N#Cc1ccc(-c2nc(N3CCCCC3)c3ncn(-c4ccc(F)cc4)c3n2)cc1`, the inhibition (as a rule, the drop in the measured response relative to a control, in per cent) in assay [1] turned out to be 6.9%; in [2] it was 15.1%; in assay [3], 0.8%; in assay [4], 0.4%.

Take `Cc1ccc(-n2cnc3c(N4CCOCC4)nc(-c4ccc(C#N)cc4)nc32)cc1`: the inhibition is 6.8% in assay [1], 3% in assay [2], 7.6% in assay [3] and 6.1% in [4].

With `NC(=O)c1nc(-c2ccccc2O)nc2c1ncn2Cc1ccccc1`, the inhibition in [1] came to 9.5%; in [2], 10.9%; in [3], 11.1%; in [4] it was 22.9%.

For the molecule `NC(=O)c1nc(-c2cccc(O)c2)nc2c1ncn2-c1ccccc1`, the inhibition in assay [1] was 0.5%; in [2], 23.1%; in assay [3] it was 25.5%; in [4], 4.5%.

`Cc1ccc(-n2cnc3c(N4CCSCC4)nc(-c4ccc(C#N)cc4)nc32)cc1`: the inhibition in assay [1] was found to be 4.3%; in [2] it was 1.9%; in assay [3] it was 6.8%; in assay [4] it was 14.3%.

As to `Cc1cc(NC(=O)C2=C3N=C(c4cccs4)C=C(C(F)(F)F)N3NC2)no1`, the results for the inhibition in [3] and in [4] were 79% and 63%, respectively.

Take `O=C(Nc1ccco1)c1nc2nc(-c3cccs3)cc(C(F)(F)F)c2s1`: the inhibition was 60.7% in [3] and 70.5% in assay [4].

With `OC1=NCC2C(C=NN2Cc2ccccc2)C(c2ccc(Br)cc2)S1` (stereo unspecified), the inhibition in assay [3] was 18.8%; in assay [4] it was 8.1%.

As for `Cc1ccc(-c2ncc3[nH]c(=O)n(Cc4ccccc4)c3n2)cc1`, the Activity in [5] worked out at 18%; in assay [7], 1%; in [8], 17%. The inhibition in assay [1] worked out at 2.6%; in assay [2], 71.1%; in [3], 37.5%; in assay [4], 20%. Also, in assay [6], the affinity corresponds to a Ki of 316 nM. For the same molecule, the pKb – broadly, −log10 of the Kb, conventionally taken in molar units – in [9] was 6.3.

Turning to `CCO/C=N/c1c(C#N)ncn1Cc1ccccc1`, the inhibition worked out at 2% in assay [1], 1.9% in assay [2], 9.8% in assay [3] and 15.2% in assay [4].

Take `O=C(/N=C1\c2ccccc2CN1c1ncccn1)Nc1ccccc1`: the inhibition in [3] was 38.5%; in assay [4], 6.7%.

On to `N=C1c2c(C(N)=O)nc(-c3ccccc3O)n2CN1c1ccc(O)cc1`, for which the values for the Activity in [5], in assay [7] and in [8] were 28%, 11% and 17%, respectively. Further, the inhibition in assay [1] turned out to be 55.4%; in assay [2] it was 26.1%; in assay [3], 26.8%; in [4], 15.2%. Also, affinity in assay [10] was put at a Ki of 1580 nM. Moreover, the pKb in [11] turned out to be 5.7.

For the molecule `CN1N=C(C(=O)Nc2ccc(Cl)cn2)C2COc3ccccc3C21` (stereo unspecified), the inhibition in assay [3] turned out to be 8%; in [4] it was 13.3%.

With `C=CCOc1cccc(-c2nc(O)c3c4ccccc4c(=O)n(CC)n23)c1`, the Activity in assay [5] was determined as 14%; in assay [7], 20%; in [8] it was 42%. Moreover, the inhibition was 5% in assay [1], 39% in [2], 87.3% in [3] and 10.9% in [4]. Moreover, the pKb in assay [12] amounted to 6.8. Moreover, the Ki (in general, a measure of affinity in units of concentration, obtained from inhibition or displacement) in assay [13] is 15.8 nM.

Consider `COc1ccc(-c2nc(N3CCOCC3)c3ncn(-c4ccc(F)cc4)c3n2)cc1`, for which the inhibition in assay [1] is 3%; in assay [2] it was 31.8%; in assay [3], 18.8%; in assay [4], 5%.

In the case of `CCO/C(C)=N/c1c(C#N)ncn1Cc1ccccc1`, the inhibition amounted to 9.9% in assay [1], 28% in assay [2], 1.2% in assay [3] and 9.8% in assay [4].

On to `COc1cn(-c2ccccc2)nc1C(=O)Nc1ccc(C)cn1`, for which the inhibition in assay [3] was determined as 51.9%; in [4] it was 59.6%.
